# Data from PubChem BioAssay AID651952 (The Scripps Research Institute Molecular Screening Center, 2012).
# The campaign covered roughly 2,400 compounds. About 940 (39%) were called active.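 The calls were made as follows: active = inhibition above the plate's mean compound inhibition plus 3 SD, computed per plate (cut at about 22% in these data); inactive = the rest.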 Only a sample is shown.
# Experiment: reduced calcium signal in Ga16 cells – fluorescence, CHO-Ga16 cells, counter-screen for TAAR1 agonist project (AID 651952);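 also: 0% = EC80 ATP with DMSO and 100% = DMSO wells without ATP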
# Details: CHO-Ga16 ATP-induced calcium, Fluo-8 fluorescence; at 3 µM; hits give high values
# Summary of the method: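 Test system: Gα16-expressing CHO parent cells / Schedule: 17–24 h seeding, dye 75 min 37 °C, 30 min RT / Detection: Fluo-8 calcium fluorescence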
row,SMILES,inhibition
1,CCCc1ccc(OCC(=O)NNC(=S)NC(=O)c2ccco2)cc1,50.6% (active)
2,CCCn1c(O)c(CN2CCCC(C)C2)c(C)c(C#N)c1=O (stereo unspecified),11.4% (inactive)
3,Cc1cccc(NC(=O)C(C)N2C(=O)C3C4CC(C(Br)C4Br)C3C2=O)c1 (stereo unspecified),43.9% (active)
4,CN(C(=O)CN(CCO)CC(=O)N(C)C(C)(C)Cc1ccccc1)C(C)(C)Cc1ccccc1,74.1% (active)
5,COc1ccc(OC)c(C(c2nnnn2C(C)(C)C)N2CCc3ccccc3C2)c1 (stereo unspecified),2.14% (inactive)
6,Cc1onc(-c2ccccc2)c1C(=O)NNC(=S)NC(=O)c1ccc(F)cc1,50.7% (active)
7,CC(C)(C)CC(=O)Nc1nc(C(N)Cc2ccc(C(F)(F)F)cc2)cs1 (stereo unspecified),54.9% (active)
8,Nc1cc(OC(=O)c2ccccc2Br)nn1S(=O)(=O)c1ccccc1,2.75% (inactive)
9,CCCCCc1c(-c2ccc(OC)c(OC)c2)ncn1CCc1ccccc1OC,44.5% (active)
10,COc1ccc(Cl)cc1C(=O)NNC(=S)NC(=O)/C=C/c1ccco1,55.5% (active)
11,CCCCc1c(-c2ccc(Cl)cc2)ncn1CCc1ccccc1OC,28% (active)
12,NC[C@H](Cc1ccccc1)NCCc1cc(C(F)(F)F)cc(C(F)(F)F)c1,9.31% (inactive)
13,OC(CNCCc1ccc(Cl)cc1Cl)COc1ccccc1 (stereo unspecified),16.3% (inactive)
14,Nc1nonc1-n1nnc(C(=O)N/N=C/c2ccc(Cl)cc2)c1-c1ccc2c(c1)OCO2,-0.91% (inactive)
15,COC(=O)c1[nH]c2cccc(C)c2c1NC(=O)CN1CCCc2ccccc21,22.5% (active)
16,Cc1ccn2c(=O)c(C(=O)NCCC3=CCCCC3)c(O)nc2c1,-3.36% (inactive)
17,O=C(NCCc1ccccc1)/C(=C\c1ccc([N+](=O)[O-])cc1)NC(=O)c1ccccc1,9.72% (inactive)
18,O=C(Nc1ccccc1)Nc1nnc(COc2ccccc2F)s1,27.2% (active)
19,S=C(NCCc1ccccc1)N1CCn2cccc2C1c1ccncc1 (stereo unspecified),21.8% (active)
20,O=C1C=C(c2ccc(Cl)cc2)C(=O)N1Nc1ccccc1,79.5% (active)
21,CC(Oc1ccc(Cl)cc1)C(=O)OCC(=O)Nc1ncc(Cl)cc1Cl (stereo unspecified),12.8% (inactive)
22,COc1ccc2cc(-c3[nH]ncc3CNCCn3nc(C)cc3C)ccc2c1,4.6% (inactive)
23,CCCCOc1ccc(CSC(=N)N)cc1[N+](=O)[O-],17.7% (inactive)
24,COc1cccc(-c2cnc(OC(C)(C)C)nc2OC(C)(C)C)c1,4.69% (inactive)

row,SMILES,inhibition
1,COc1ccc(OC)c(NC(=S)N2CCc3ccccc3C2)c1,5.63% (inactive)
2,Cc1cc2nc3c(=O)[nH]c(=O)nc-3n(C[C@H](O)[C@H](O)[C@H](O)CO)c2cc1C,60.5% (active)
3,CCCCCC(=O)NC(=S)NNC(=O)c1ccc([N+](=O)[O-])cc1,51.5% (active)
4,CCOC(=O)Cc1csc(NC(=O)Nc2ccccc2)n1,26.6% (active)
5,O=C(Nc1cccc(NC(=O)c2ccc(Br)cc2)c1)c1ccccc1,2.95% (inactive)
6,O=C(CNC(=O)c1ccccc1F)OCC(=O)c1c[nH]c2ccccc12,-2.93% (inactive)
7,O=C(NCCc1ccccc1)C(=O)NCC1OCCN1S(=O)(=O)c1cccs1 (stereo unspecified),10.6% (inactive)
8,O=C(N[C@H](C(=O)N1CCC[C@H]1C(=O)NCCc1ccccc1Cl)c1ccccc1)c1ccccc1,12.2% (inactive)
9,S=C(Nc1ccc(Br)cc1)NC1CCN(Cc2ccccc2)CC1,23.8% (active)
10,O=C(c1noc2c1CCCC2)N1CCc2ccccc2C1,2.82% (inactive)
11,CN(C)CCCN(C(=O)c1ccc(S(=O)(=O)N2CCCc3ccccc32)cc1)c1nc2ccc(F)cc2s1,43.4% (active)
12,c1ccc(-c2csc(N3CCc4ccccc4C3)n2)cc1,0.61% (inactive)
13,COc1ccc(C(=O)NC(=S)NNC(=O)CCc2ccccc2)cc1,58.5% (active)
14,Cc1ccc(Sc2cc(N3CCOCC3)nc(-c3ccccc3)n2)cc1,-8.38% (inactive)
15,NC(c1ccccc1)c1csc(NC(=O)Nc2cccc(C(F)(F)F)c2)n1 (stereo unspecified),48% (active)
16,CC(NC(=O)c1cc(-c2ccccc2)on1)c1ccccc1 (stereo unspecified),17.1% (inactive)
17,CCCC1CCC(=NNC(=S)NCCc2ccccc2)CC1 (stereo unspecified),13.2% (inactive)
18,O=C1CCCC(O)=C1C=NCCc1ccccc1,1.71% (inactive)
19,O=C(Nc1ccc(Cl)cc1)N1CCc2[nH]c3ccccc3c2C1,14.7% (inactive)
20,Cc1ccc(S(=O)(=O)N(CC(=O)N2CCc3ccccc3C2)c2cccc(Cl)c2)cc1,18.1% (inactive)
21,COc1ccc(CC(N)c2csc(NC(=O)Cc3ccccc3)n2)cc1 (stereo unspecified),20.4% (inactive)
22,Oc1ccc2ccc3cccc[n+]3c2c1,33.9% (active)
23,NC(Cc1ccccc1)c1csc(Nc2cc(Oc3ccccc3)ncn2)n1 (stereo unspecified),34.3% (active)
24,CCCCCc1c(Cc2ccccc2)ncn1CCc1ccccc1OC,30.6% (active)

row,SMILES,inhibition
1,O=C(Nc1ccc(F)cc1)Nc1nnc([C@H]2C[C@H](O)[C@@H](CO)O2)s1,2.16% (inactive)
2,COc1ccc(NC(=O)C(=O)NCC(c2ccco2)N2CCc3ccccc3C2)cc1 (stereo unspecified),9.37% (inactive)
3,O=C(COC(=O)Cc1ccccc1F)NCCc1ccccc1,5.44% (inactive)
4,S=C(NCCCc1cnc[nH]1)NCCCN(Cc1ccc(Cl)c(Cl)c1)c1ccc(Br)cn1,48.6% (active)
5,O=C(NNC(=S)NC(=O)c1cn(-c2ccccc2)nc1-c1ccccc1)c1ccncc1,57.6% (active)
6,Cc1ccccc1NC(=S)NC(=O)Cc1ccc(Cl)cc1,44.5% (active)
7,CCN(CC)c1ccc2oc(=O)c(C)nc2c1,37.7% (active)
8,O=C(Nc1ccncc1)Nc1ccc(F)cc1,12.7% (inactive)
9,c1ccc(C2CNCc3c2ccc2ccccc32)cc1 (stereo unspecified),33.8% (active)
10,Cc1ccc(Cl)cc1N1CCN(C(=O)c2cccc3c(=O)c(C)c(-c4ccccc4)oc23)CC1,69.8% (active)
11,Fc1ccc(NC(=S)N2CCc3[nH]c4ccccc4c3C2)cc1,22.9% (active)
12,CCOc1ccc(Br)cc1CSC(=N)N,27.7% (active)
13,Nc1cccc2c1C(=O)N(Cc1nnc(-c3ccccc3Br)o1)C2=O,7.55% (inactive)
14,Cc1c(CNCCc2ccccc2)c(C(=O)O)c(C)n1-c1ccccc1,6.15% (inactive)
15,O=C(O)C1C2C=CC(O2)C1C(=O)NCCc1cccc(Cl)c1 (stereo unspecified),7.32% (inactive)
16,CCC(c1nnnn1Cc1ccco1)N(CCc1ccccc1)Cc1cc2cccc(C)c2[nH]c1=O (stereo unspecified),13.9% (inactive)
17,CCc1c(-c2ccccc2OC)ncn1CCc1ccccc1OC,3.45% (inactive)
18,CCC(C(=O)Nc1ccc(C(C)C)cc1)c1ccccc1 (stereo unspecified),68% (active)
19,Cc1ccc(O)c(NC(=S)NC(=O)COc2ccc(Br)cc2)c1,92% (active)
20,COc1ccc(C(=O)CN2C(=O)NC(C)(c3ccc(C)cc3)C2=O)cc1OC (stereo unspecified),12.3% (inactive)
21,COc1ccc(C(=O)NC(=S)NNC(=O)c2c(-c3ccccc3)noc2C)cc1,14.4% (inactive)
22,CCCOc1ccc(-c2c(C(=O)N/N=C/c3ccco3)nnn2-c2nonc2N)cc1,8.77% (inactive)
23,N#Cc1ccc(OCCCN2CCC(C(O)(c3ccccc3)c3ccccc3)CC2)c(F)c1,25.9% (active)
24,CC(Oc1ccc2ccccc2c1)C(=O)NNC(=S)NC(=O)c1ccco1 (stereo unspecified),52.4% (active)

row,SMILES,inhibition
1,CC(=O)Oc1ccc(Cn2c(C)c(C(=O)NCc3ccc(C#N)cc3)sc2=O)cc1,45.6% (active)
2,Nc1c(C(=O)c2cccs2)sc2nsc(SCCN3CCCCC3)c12,63% (active)
3,Cc1ccc(NC(=O)CCN2CCc3ccccc3C2)cc1,10.1% (inactive)
4,COc1ccc2c(c1)OC(O)(C(F)(F)C(F)F)CC2=O (stereo unspecified),17.6% (inactive)
5,c1ccc(CCN2CN=C(Nc3nc4ccccc4o3)NC2)cc1,-0.52% (inactive)
6,Cc1cc(C)c2cc(C#N)c(N3CCNCC3)nc2c1,3.67% (inactive)
7,CCc1ccccc1S(=O)(=O)Cc1ccc(C(=O)NCCc2ccccc2)o1,8.92% (inactive)
8,Nc1c(NCCc2ccccc2)c2ccccc2oc1=O,18% (inactive)
9,COc1ccc(C(N)c2csc(NC(=O)Nc3cccc(C(F)(F)F)c3)n2)cc1 (stereo unspecified),41.8% (active)
10,COc1cccc(N(CC(=O)N2CCc3ccccc3C2)S(C)(=O)=O)c1,12.7% (inactive)
11,CCCCCCCCCCOC(=O)Cn1c(COc2ccc(C)cc2)[n+](C)c2ccccc21,75.9% (active)
12,O=C(/C=C/[C@H]1O[C@@H](n2cnc3c(NC(=O)c4ccccc4)ncnc32)[C@H](O)[C@@H]1O)NCc1ccccc1,7.32% (inactive)
13,NC(=O)C1=C[C@H](c2csc3ccccc23)C[C@H](OCc2ccc(CO)cc2)O1,36.5% (active)
14,O=[N+]([O-])c1cc(S(=O)(=O)NCCc2ccccn2)ccc1Cl,0.96% (inactive)
15,O=C(CSc1nc(-c2ccco2)cc(C(F)(F)F)n1)NCc1cccs1,3.17% (inactive)
16,O=C(NCCc1ccccc1)Oc1ccc(Cl)cc1,11% (inactive)
17,CCCCCc1c(-c2cccc(Br)c2)ncn1CCc1ccccc1OC,25.3% (active)
18,O=c1cnnc(Nc2ccccc2)[nH]1,7.9% (inactive)
19,O=C1CCCN2N=C(SCC(=O)Nc3ccc(Br)cc3)SC2=N1,20% (inactive)
20,CN(C)CCCN(C(=O)c1ccc(S(=O)(=O)N2CCCCCC2)cc1)c1nc2ccc(Br)cc2s1,43% (active)
21,Nc1nnn(CC(=O)N/N=C/c2ccccc2)n1,0.58% (inactive)
22,Cn1c(=O)c(=O)n(C)c2cc(S(=O)(=O)NCCc3ccccc3)ccc21,-3.68% (inactive)
23,c1ccc2c(c1)OCC(CNc1ncnc3nc[nH]c13)O2 (stereo unspecified),103% (active)
24,CCCSc1nc2c(c(=O)n(C)c(=O)n2C)n1Cc1ccc(C)cc1,20.4% (inactive)
